# Calls of active or inactive are those of the source. No cut-off for these calls is given here.
# Tests used:
# [1] = tested on: Escherichia coli; assay: Antibacterial activity against Escherichia coli MG1655 grown as biofilms harboring plasmid pBR322 carrying blaTEM-1 and tetA(C) genes after 24 hrs by agar dilution method; assay type: functional
# Procedure, shortened: (§1)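 Biofilm MIC: cultures diluted to OD600 0.1 in LB, grown in PVC 96-well plates 24 h at 37°C without shaking; antibiotic added directly without washing as 10-fold dilutions, then 24 h more.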
# [2] = tested on: Escherichia coli; assay: Antibacterial activity against Escherichia coli MG1655 harboring plasmid pBR322 carrying blaTEM-1 and tetA(C) genes grown as planktonic cells after 24 hrs by agar dilution method; details: K-12 substr. MG1655, 24 h
# [3] = tested on: Escherichia coli; assay: Antibacterial activity against Escherichia coli MG1655 grown as planktonic cells harboring plasmid pBR322 carrying blaTEM-1 and tetA(C) genes assessed as reduction in bacterial biofilms formation; assay type: functional; details: K-12 substr. MG1655
# [4] = tested on: Escherichia coli; assay: Antibacterial activity against Escherichia coli OCL62 grown as biofilms harboring plasmid pBR322 carrying blaTEM-1 and tetA(C) genes after 24 hrs by crystal violet staining method; details: OCL62, 24 h
# [5] = tested on: Escherichia coli; assay: Antibacterial activity against Escherichia coli MG1655 grown as biofilms harboring plasmid pBR322 carrying blaTEM-1 and tetA(C) genes assessed as reduction in bacterial biofilms formation; assay type: functional; details: K-12 substr. MG1655
# Procedure, shortened: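 Biofilms grown in LB on PVC 96-well plates (inoculum OD600 0.1, 24 h, 37°C, static), then antibiotic added as 10-fold dilutions for 24 h. Eight replicates per condition, four independent experiments.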
# [6] = tested on: Escherichia coli; assay: Antibacterial activity against Escherichia coli OCL62 grown as planktonic cells after 24 hrs by agar dilution method; assay type: functional; details: OCL62, 24 h
# [7] = tested on: Escherichia coli; assay: Antibacterial activity against Escherichia coli MG1655 grown as biofilms assessed as inhibition of bacterial biofilms formation at 5 to 500 ug/ml; assay type: functional; details: K-12 substr. MG1655
# Procedure, shortened: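 MG1655 biofilms grown in LB in PVC 96-well plates from early-stationary cultures diluted to OD600 0.1, static 24 h at 37°C. Antibiotic added unwashed as 10-fold dilutions (0.0000005–500 μg/ml) for another 24 h.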
# [8] = tested on: Escherichia coli; assay: Antibacterial activity against Escherichia coli OCL62 grown as biofilms after 24 hrs by agar dilution method; assay type: functional; details: OCL62, 24 h; procedure, shortened: as §1
# [9] = tested on: Escherichia coli; assay: Antibacterial activity against Escherichia coli MG1655 grown as biofilms after 24 hrs by agar dilution method; assay type: functional; details: K-12 substr. MG1655, 24 h; procedure, shortened: as §1
# [10] = tested on: Escherichia coli; assay: Antibacterial activity against Escherichia coli OCL62 harboring plasmid pBR322 carrying blaTEM-1 and tetA(C) genes grown as planktonic cells after 24 hrs by broth microdilution method; details: OCL62, 24 h
# [11] = tested on: Escherichia coli; assay: Antibacterial activity against Escherichia coli MG1655 harboring grown as biofilms plasmid pBR322 carrying blaTEM-1 and tetA(C) genes assessed as decrease in bacterial biofilms formation at 5 ug/ml by GFP assay; assay type: functional; details: K-12 substr. MG1655
# [12] = tested on: Escherichia coli; assay: Antibacterial activity against Escherichia coli MG1655 grown as planktonic cells after 24 hrs by agar dilution method; assay type: functional; details: K-12 substr. MG1655, 24 h
compound,measurement,setting,value
GENTAMICIN,MIC,[1]; K-12 substr. MG1655,0.005 µg/mL
NC[C@H]1O[C@H](O[C@H]2[C@H](O)[C@@H](O[C@H]3O[C@H](CO)[C@@H](O)[C@H](N)[C@H]3O)[C@H](N)C[C@@H]2N)[C@H](O)[C@@H](O)[C@@H]1O [KANAMYCIN],MIC,"[1]; K-12 substr. MG1655, 24 h",0.5 µg/mL
CC[C@H]1OC(=O)[C@H](C)[C@@H](O[C@H]2C[C@@](C)(OC)[C@@H](O)[C@H](C)O2)[C@H](C)[C@@H](O[C@@H]2O[C@H](C)C[C@H](N(C)C)[C@H]2O)[C@](C)(O)C[C@@H](C)C(=O)[C@H](C)[C@@H](O)[C@]1(C)O [ERYTHROMYCIN],MIC,[2],0.5 µg/mL
same,MIC,"[1]; K-12 substr. MG1655, 24 h",5 µg/mL
CC1(C)S[C@@H]2[C@H](NC(=O)[C@H](N)c3ccccc3)C(=O)N2[C@H]1C(=O)O [AMPICILLIN],inhibition,[3],inactive
same,MIC,[4],50 µg/mL
same,inhibition,[5],Active
same,MIC,[6],5 µg/mL
same,Activity,[7],Active
same,MIC,[8],5 µg/mL
same,MIC,[9],5 µg/mL
same,MIC,[10],5 µg/mL
same,MIC,[2],500 µg/mL
same,inhibition,[11],Active
same,MIC,[12],0.5 µg/mL
same,MIC,"[1]; K-12 substr. MG1655, 24 h",5 µg/mL
CN(C)[C@@H]1C(O)=C(C(N)=O)C(=O)[C@@]2(O)C(O)=C3C(=O)c4c(O)cccc4[C@@](C)(O)[C@H]3C[C@@H]12 [TETRACYCLINE],Activity,[7],Active
same,MIC,[9],500 µg/mL
same,MIC,[2],500 µg/mL
same,inhibition,[11],Active
same,MIC,[12],0.5 µg/mL
same,MIC,"[1]; K-12 substr. MG1655, 24 h",> 500 µg/mL
O=C(N[C@H](CO)[C@H](O)c1ccc([N+](=O)[O-])cc1)C(Cl)Cl [CHLORAMPHENICOL],MIC,[2],0.5 µg/mL
same,MIC,"[1]; K-12 substr. MG1655, 24 h",5 µg/mL
CC1(C)S[C@@H]2[C@H](NC(=O)Cc3ccccc3)C(=O)N2[C@H]1C(=O)O [PENICILLIN G],MIC,[2],5 µg/mL
same,MIC,"[1]; K-12 substr. MG1655, 24 h",0.5 µg/mL

# — ChEMBL document CHEMBL1671674, “Induction of multidrug resistance mechanism in Escherichia coli biofilms by interplay between tetracycline and ampicillin resistance genes” (2009)
